Published values pooled from the literature.
Lines come from different studies, so protocols differ.
Target: Phosphatidylinositol 4,5-bisphosphate 3-kinase catalytic subunit beta isoform (PIK3CB, Homo sapiens, UniProt P42338)

| SMILES | read-out | technique | concentration | remaining binding [%] |
| --- | --- | --- | --- | --- |
| Cc1cnn2ncc(-c3ccnc(N(C)C)n3)c2c1 | binding |  | 1 µM | 74 |
| COc1cnc(Nc2cccc(S(N)(=O)=O)c2)nc1N1CCN(c2ccccc2)C(=O)C1 | binding | competition with immobilised ligand | 1 µM | 100 |
| O=c1nc(-c2ccccn2)sc2ccccc12 | cell-free assay | competition with immobilised ligand | 1 µM | 100 |
| C[C@@H](c1ccc(-n2cnc3c(N)ncnc32)cc1)N1CCc2nn(C)c(Cc3ccccc3)c2C1=O | binding | competition with immobilised ligand | 0.1 µM | 99 |
| CCN1CCN(Cc2ccc(C(=O)Nc3ccc(C)c(Oc4ccc5c(c4)CC(=O)N5)c3)cc2C(F)(F)F)CC1 | binding | competition with immobilised ligand | 1 µM | 100 |
| CNCc1ccccc1-c1csc([C@H](C)Nc2nc(C)nc3cc(OC)c(OC)cc23)c1 | cell-free assay | competition with immobilised ligand | 1 µM | 89 |
| Nc1ncc2c(n1)-c1c([nH]c3ccc(C#CC4CC4)cc13)CCCC2 | binding | competition with immobilised ligand | 1 µM | 100 |
| CN(C)c1nccc(-c2cnn3ncccc23)n1 | binding |  | 1 µM | 50 |
| Nc1c(C(=O)NCc2ccc(C(=O)NCCCC3CCCCC3)cc2)cnn1-c1ccccc1 | cell-free assay | competition with immobilised ligand | 0.1 µM | 100 |
| COc1ccnn2ncc(-c3ccnc(N(C)C)n3)c12 | binding |  | 1 µM | 75 |
| Cc1cnc(Nc2ccc(C(=O)N3CCC(N4CCCC4)CC3)cc2)nc1-c1cc2ccccc2s1 | binding | competition with immobilised ligand | 1 µM | 99 |
| C[C@@H]1CN(c2cc(-c3n[nH]c4ccc(OC5(C)CC5)cc34)ncn2)C[C@H](C)O1 | cell-free assay | competition with immobilised ligand | 0.1 µM | 59 |
| C=CC(=O)N1CCC(C(=O)NCC(=O)N2CCN(c3nc(-c4cnc(N)nc4C(F)F)nc(N4CCOCC4)n3)CC2)CC1 | binding | competition with immobilised ligand | 1 µM | 0.05 |
| F[C@@H]1CCN(c2nccc(-c3cnn4ncccc34)n2)C1 | binding |  | 1 µM | 100 |
| O=C(Nc1c[nH]nc1C(=O)NC1CCNCC1)c1cc(F)cc(F)c1 | binding | competition with immobilised ligand | 1 µM | 100 |
| O=C(c1ccc(Nc2nccc(-c3cc4ccccc4s3)n2)cc1)N1CCC(N2CCCC2)CC1 | binding | competition with immobilised ligand | 1 µM | 86 |
| CCC(=N\O)/C(C)=C/c1ccc(F)cc1 | cell-free assay | competition with immobilised ligand | 1 µM | 99 |
| O=C(NCCCN1CCOCC1)c1ccc(Nc2nccc(-c3cc4ccccc4s3)n2)cc1 | binding | competition with immobilised ligand | 1 µM | 100 |
| N[C@@H]1CCN(c2nccc(-c3cnn4ncccc34)n2)C1 | binding |  | 1 µM | 100 |
| CN(c1ccnc(CNc2nc(Nc3ccc4c(c3)CC(=O)N4)ncc2C(F)(F)F)n1)S(C)(=O)=O | cell-free assay | competition with immobilised ligand | 1 µM | 100 |
